The target of assay [1] is ATP-dependent translocase ABCB1 (Homo sapiens, UniProt P08183). Kind of assay: Inhibition of human MDR1 expressed in MDCK-MDR1 cells assessed as calcein cell accumulation after 30 mins by spectrofluorimetry. The class given is cell-based. In short, it runs like this:
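Confluent MDCK-MDR1 monolayers given test compound (0.1-100 µM) for 30 min at 37 °C, then calcein-AM at 2.5 µM final for 30 min. Washed with ice-cold PBS and read at ex 485 / em 535 nm. Fluorescence rise over untreated basal level fitted against log dose to give EC50; n ≥ 3 experiments in duplicate.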

A further assay has as its system Panc02. Kind of assay: Cytotoxicity against mouse Panc02 cells after 48 hrs by MTT assay. The class given is functional, cell-based. The conditions noted are these: Panc02, 48 h. In short, it runs like this: (§1)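 Pancreatic lines kept at 37 °C, 5% CO2. AsPC1, BxPC3 and Panc02 grown in RPMI with 10% FBS. MIAPaCa2 in DMEM with 10% FBS and 2.5% horse serum. PANC1 in DMEM with 10% FBS. KCKO in RPMI with 10% FBS plus pyruvate, HEPES and glutamine. KP02 in DMEM/F12 with 10% FBS.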
A general note: Tetrazolium assays rely on reduction of a dye to a coloured formazan, in cell work by metabolically active cells.

A short description of assay [2]: Cytotoxicity against mouse Kp02 cells after 48 hrs by MTT assay. The class given is functional, cell-based. In a few lines:
as §1

The nature of assay [3]: Cytotoxicity against mouse KCKO cells after 48 hrs by MTT assay. The class given is functional, cell-based. In a few lines:
as §1

The test system of another assay is MIA PaCa-2. Kind of assay: Cytotoxicity against human MIAPaCa2 cells after 48 hrs by MTT assay. The class given is functional, cell-based. The conditions noted are these: MIA PaCa-2, 48 h. In short, it runs like this: as §1
Another assay concerns BXPC-3. Kind of assay: Cytotoxicity against human BxPC3 cells after 48 hrs by MTT assay. The class given is functional, cell-based. The conditions noted are these: BXPC-3, 48 h. In short, it runs like this: as §1
In another assay the test system is ASPC1. Kind of assay: Cytotoxicity against human AsPC1 cells after 48 hrs by MTT assay. The class given is functional, cell-based. The conditions noted are these: ASPC1, 48 h. In short, it runs like this:
as §1

Each structure is given as a SMILES string. Where only a bound is given, the exact number is not on record here.

As usually defined, the EC50 is the concentration needed to bring the measured effect to its halfway point.

Chain of ATP-dependent translocase ABCB1 (P08183 whole entry): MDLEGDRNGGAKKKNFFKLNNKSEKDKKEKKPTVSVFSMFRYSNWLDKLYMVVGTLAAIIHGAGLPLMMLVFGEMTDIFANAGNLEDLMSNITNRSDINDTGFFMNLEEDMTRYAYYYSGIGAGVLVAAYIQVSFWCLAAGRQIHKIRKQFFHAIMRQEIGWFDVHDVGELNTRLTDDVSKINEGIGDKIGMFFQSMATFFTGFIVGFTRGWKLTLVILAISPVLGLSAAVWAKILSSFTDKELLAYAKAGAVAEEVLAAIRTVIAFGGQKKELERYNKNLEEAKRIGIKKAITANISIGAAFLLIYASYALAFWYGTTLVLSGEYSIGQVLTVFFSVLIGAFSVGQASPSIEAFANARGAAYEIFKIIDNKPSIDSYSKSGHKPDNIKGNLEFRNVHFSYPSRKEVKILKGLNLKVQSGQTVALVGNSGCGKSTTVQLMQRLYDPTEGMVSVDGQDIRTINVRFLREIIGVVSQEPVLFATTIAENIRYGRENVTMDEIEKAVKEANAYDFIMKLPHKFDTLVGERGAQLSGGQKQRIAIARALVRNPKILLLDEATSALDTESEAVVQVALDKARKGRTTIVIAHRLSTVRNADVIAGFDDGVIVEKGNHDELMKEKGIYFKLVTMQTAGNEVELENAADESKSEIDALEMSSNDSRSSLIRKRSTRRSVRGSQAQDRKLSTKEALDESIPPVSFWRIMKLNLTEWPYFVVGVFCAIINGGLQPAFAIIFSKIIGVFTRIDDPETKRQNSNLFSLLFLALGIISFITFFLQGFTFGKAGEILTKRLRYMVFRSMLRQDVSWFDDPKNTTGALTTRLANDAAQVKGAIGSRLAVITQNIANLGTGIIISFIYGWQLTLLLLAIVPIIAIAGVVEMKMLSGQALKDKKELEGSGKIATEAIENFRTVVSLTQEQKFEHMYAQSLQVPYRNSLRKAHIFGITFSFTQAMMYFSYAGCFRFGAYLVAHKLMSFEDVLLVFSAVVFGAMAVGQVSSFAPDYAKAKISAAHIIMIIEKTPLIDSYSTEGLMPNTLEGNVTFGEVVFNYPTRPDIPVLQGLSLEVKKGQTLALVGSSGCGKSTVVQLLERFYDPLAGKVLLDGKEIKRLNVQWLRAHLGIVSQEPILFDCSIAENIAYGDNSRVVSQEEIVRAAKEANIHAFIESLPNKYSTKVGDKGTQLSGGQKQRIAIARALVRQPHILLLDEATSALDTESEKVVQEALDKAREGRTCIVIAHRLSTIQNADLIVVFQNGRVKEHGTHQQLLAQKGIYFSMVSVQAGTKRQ

On to `COc1cc2c(cc1OC)CN(CCCCn1ccc3ccccc31)CC2`, for which the EC50 in assay [1] is 6.09 µM; in the assay on Panc02 it was above 100 µM; in assay [2], 49 µM; in assay [3], 77 µM; in the assay with MIA PaCa-2, 40 µM; in the assay on BXPC-3 it was above 100 µM. The EC50 in the assay on ASPC1 is above 100 µM.
On to `c1ccc2c(c1)ccn2CCCCN1CCN(C2CCCCC2)CC1`, for which the concentration giving a half-maximal response (EC50) in assay [1] is 0.46 µM; with Panc02 it was above 100 µM; in assay [2], 70 µM; in assay [3], 67 µM; in the assay on MIA PaCa-2 it was 79 µM; in the assay with BXPC-3, above 100 µM. The molecule also had a concentration giving a half-maximal response (EC50) in the assay on ASPC1 above 100 µM.

The values above are taken from ChEMBL document CHEMBL4251616, “Multifunctional thiosemicarbazones and deconstructed analogues as a strategy to study the involvement of metal chelation, Sigma-2 (σ2) receptor and P-gp protein in the cytotoxic action: In vitro and in vivo activity in pancreatic tumors” (Eur J Med Chem, 2018).
